Data from ChEMBL document CHEMBL4038273, “MAO enzymes inhibitory activity of new benzimidazole derivatives including hydrazone and propargyl side chains” (Eur J Med Chem, 2017).

Key:
[1] = biological target: T1, Amine oxidase [flavin-containing] B (Homo sapiens, UniProt P27338); test: Inhibition of recombinant human MAO-B expressed in baculovirus infected BTI insect cells using tyramine as substrate pretreated for 30 mins followed by substrate addition incubated for 30 mins measured at 5 mins interval by horse-radish peroxidase/amplex red-based fluorometric method; assay type: cell-based
T1 sequence (P27338 whole entry): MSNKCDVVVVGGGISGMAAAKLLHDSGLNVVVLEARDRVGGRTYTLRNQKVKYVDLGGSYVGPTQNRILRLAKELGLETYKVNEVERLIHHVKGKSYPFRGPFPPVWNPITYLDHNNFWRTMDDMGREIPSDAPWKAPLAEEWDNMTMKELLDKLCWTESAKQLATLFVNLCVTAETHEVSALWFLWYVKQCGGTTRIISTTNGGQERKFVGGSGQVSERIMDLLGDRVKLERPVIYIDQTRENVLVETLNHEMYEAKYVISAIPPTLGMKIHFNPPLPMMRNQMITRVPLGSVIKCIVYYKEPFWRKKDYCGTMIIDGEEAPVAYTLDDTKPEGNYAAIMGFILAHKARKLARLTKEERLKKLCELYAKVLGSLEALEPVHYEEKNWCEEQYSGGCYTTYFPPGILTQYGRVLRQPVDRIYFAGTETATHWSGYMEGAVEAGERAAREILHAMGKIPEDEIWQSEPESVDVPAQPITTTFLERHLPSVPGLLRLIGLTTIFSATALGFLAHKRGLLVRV

[2] = species on record: Homo sapiens; test: Selectivity index, ratio of IC50 for recombinant human MAO-A expressed in baculovirus infected BTI insect cells to IC50 for recombinant human MAO-B expressed in baculovirus infected BTI insect cells
How it was run: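 Selectivity index calculated as IC50(MAO-A)/IC50(MAO-B), with both IC50 values from the fluorometric tyramine/HRP/Amplex Red inhibition assay.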

[3] = biological target: T1, Amine oxidase [flavin-containing] B; test: Non-competitive inhibition of recombinant human MAO-B expressed in baculovirus infected BTI insect cells using varying levels of tyramine as substrate pretreated for 30 mins followed by substrate addition measured for 30 mins by Line-weaver burk plot method
How it was run: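 hMAO-B preincubated 30 min at 37°C with inhibitor at five concentrations. Working solution with tyramine at 20, 10, 5, 2.5, 1.25 and 0.625 µM then added, and fluorescence (Ex/Em 535/587 nm) followed for 30 min alongside an inhibitor-free run; quadruplicate. Inhibition type from Lineweaver-Burk plots; Ki from x-intercept of Vmax replotted against inhibitor concentration.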

[4] = test system: NIH3T3; test: Cytotoxicity against mouse NIH/3T3 cells by MTT assay; assay type: cell-based
How it was run: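 NIH/3T3 mouse embryonic fibroblasts seeded at 1x10^4 cells per well and grown per supplier recommendations. Compounds tested over 0.0316-1000 µM by MTT reduction to formazan; IC50 determined.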

[5] = test system: Salmonella typhimurium; test: Genotoxicity in Salmonella typhimurium TA98 assessed as increase in number of revertants at 0.156 mg/ml in presence of aroclor-1254-induced Sprague-Dawley rat liver microsomal S9 fraction by Ames-MPF assay relative to baseline; assay type: toxicity; details: salmonella enterica subsp. enterica serovar typhimurium, microsomes
How it was run: (§1)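 AmesMPF 98/100 fluctuation format with S. typhimurium TA98 (frameshift) and TA100 (base-pair substitution), run with and without S9. Compounds were made up in DMSO at 0.156–5 mg/mL, six levels; solvent control was 4% DMSO. With S9, positive controls were 2-aminoanthracene at 1 µg/mL (TA98) and 2.5 µg/mL (TA100). Wells turned yellow by pH drop were scored positive. Fold over baseline is mean positive wells divided by (zero-dose mean + 1 SD). Student's t-test, p<0.05.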

[6] = test system: Salmonella typhimurium; test: Genotoxicity in Salmonella typhimurium TA98 assessed as increase in number of revertants at 0.625 mg/ml in presence of aroclor-1254-induced Sprague-Dawley rat liver microsomal S9 fraction by Ames-MPF assay relative to baseline; assay type: toxicity; details: salmonella enterica subsp. enterica serovar typhimurium, microsomes; how it was run: as §1
[7] = test system: Salmonella typhimurium; test: Genotoxicity in Salmonella typhimurium TA98 assessed as increase in number of revertants at 1.25 mg/ml in presence of aroclor-1254-induced Sprague-Dawley rat liver microsomal S9 fraction by Ames-MPF assay relative to baseline; assay type: toxicity; details: salmonella enterica subsp. enterica serovar typhimurium, microsomes; how it was run: as §1
[8] = test system: Salmonella typhimurium; test: Genotoxicity in Salmonella typhimurium TA98 assessed as increase in number of revertants at 2.5 mg/ml in presence of aroclor-1254-induced Sprague-Dawley rat liver microsomal S9 fraction by Ames-MPF assay relative to baseline; assay type: toxicity; details: salmonella enterica subsp. enterica serovar typhimurium, microsomes; how it was run: as §1
[9] = test system: Salmonella typhimurium; test: Genotoxicity in Salmonella typhimurium TA98 assessed as increase in number of revertants at 5 mg/ml in presence of aroclor-1254-induced Sprague-Dawley rat liver microsomal S9 fraction by Ames-MPF assay relative to baseline; assay type: toxicity; details: salmonella enterica subsp. enterica serovar typhimurium, microsomes; how it was run: as §1
[10] = test system: Salmonella typhimurium; test: Genotoxicity in Salmonella typhimurium TA98 assessed as increase in number of revertants at 0.625 mg/ml in absence of aroclor-1254-induced Sprague-Dawley rat liver microsomal S9 fraction by Ames-MPF assay relative to baseline; assay type: toxicity; details: salmonella enterica subsp. enterica serovar typhimurium, microsomes; how it was run: as §1
[11] = test system: Salmonella typhimurium; test: Genotoxicity in Salmonella typhimurium TA98 assessed as increase in number of revertants at 2.5 mg/ml in absence of aroclor-1254-induced Sprague-Dawley rat liver microsomal S9 fraction by Ames-MPF assay relative to baseline; assay type: toxicity; details: salmonella enterica subsp. enterica serovar typhimurium, microsomes; how it was run: as §1
[12] = test system: Salmonella typhimurium; test: Genotoxicity in Salmonella typhimurium TA100 assessed as increase in number of revertants at 2.5 mg/ml in presence of aroclor-1254-induced Sprague-Dawley rat liver microsomal S9 fraction by Ames-MPF assay relative to baseline; assay type: toxicity; details: salmonella enterica subsp. enterica serovar typhimurium, microsomes; how it was run: as §1
[13] = test system: Salmonella typhimurium; test: Genotoxicity in Salmonella typhimurium TA100 assessed as increase in number of revertants at 2.5 mg/ml in absence of aroclor-1254-induced Sprague-Dawley rat liver microsomal S9 fraction by Ames-MPF assay relative to baseline; assay type: toxicity; details: salmonella enterica subsp. enterica serovar typhimurium, microsomes; how it was run: as §1
[14] = test system: Salmonella typhimurium; test: Genotoxicity in Salmonella typhimurium TA100 assessed as increase in number of revertants at 5 mg/ml in absence of aroclor-1254-induced Sprague-Dawley rat liver microsomal S9 fraction by Ames-MPF assay relative to baseline; assay type: toxicity; details: salmonella enterica subsp. enterica serovar typhimurium, microsomes; how it was run: as §1

Row | IC50 [1] | Ki [3] | Structure (SMILES) | Ratio IC50 [2] | IC50 [4] | fold change (FC) [5] | fold change (FC) [6] | fold change (FC) [7] | fold change (FC) [8] | fold change (FC) [9] | fold change (FC) [10] | fold change (FC) [11] | fold change (FC) [12] | fold change (FC) [13] | fold change (FC) [14]
1 | 0.075 µM | 0.15 to 0.151 µM | C#CCn1c(-c2ccc(C(=O)N/N=C/c3cccnc3)cc2)nc2ccccc21 | 128 | 316 µM | 0.35 | 0.35 | 0.52 | 0.52 | 0 | 0.51 | 0.4 | 0.27 | 0.74 | 0.89
2 | 0.136 µM | – | C#CCn1c(-c2ccc(C(=O)N/N=C/c3ccc(F)cc3)cc2)nc2ccccc21 | 6.26 | ≥ 1000 µM | 1.3 | 2.01 | 2.13 | 2.95 | 3.07 | 0.23 | 0.28 | 1.88 | 1.78 | 1.63
